“And” between values parts separate entries of the source, which are not always exact repeats. Equal entries are not always repeated.
Legend:
[1] = In vitro inhibition of human lymphocyte proliferation in response to phytohemagglutininin (PHA) was determined; format: functional
[2] = In vitro inhibition of human lymphocyte proliferation in response to staphylococcus protein A(SPA) was determined; format: functional
[3] = In vitro inhibition of human lymphocyte proliferation in response to pokeweed mitogen(PWM) was determined; format: functional
[4] = target: Inosine-5'-monophosphate dehydrogenase 1 (Homo sapiens, UniProt P20839); test: In vitro inhibition of inosine Inosine-5'-monophosphate dehydrogenase
Chain of Inosine-5'-monophosphate dehydrogenase 1 (P20839 whole entry): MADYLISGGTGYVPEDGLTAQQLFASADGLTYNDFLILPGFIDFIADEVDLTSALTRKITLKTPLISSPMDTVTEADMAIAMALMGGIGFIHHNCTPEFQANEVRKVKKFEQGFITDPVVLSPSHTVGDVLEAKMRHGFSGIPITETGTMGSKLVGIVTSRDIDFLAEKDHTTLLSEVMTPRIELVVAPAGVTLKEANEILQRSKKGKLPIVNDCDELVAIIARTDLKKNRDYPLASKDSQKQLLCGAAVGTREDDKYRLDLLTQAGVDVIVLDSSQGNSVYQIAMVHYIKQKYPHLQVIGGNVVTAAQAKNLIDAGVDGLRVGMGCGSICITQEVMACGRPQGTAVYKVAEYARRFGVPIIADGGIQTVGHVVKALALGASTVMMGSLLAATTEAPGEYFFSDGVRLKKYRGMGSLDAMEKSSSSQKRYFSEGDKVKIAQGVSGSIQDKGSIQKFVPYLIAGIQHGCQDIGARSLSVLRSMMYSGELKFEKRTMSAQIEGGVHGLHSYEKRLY
Method in brief: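 IMPD came from a MOLT-4 cell lysate: five freeze-thaw cycles, then the high-speed (ca. 31000g) supernatant was kept. Assay in 50 mM potassium phosphate pH 7.4 with 10 μM [¹⁴C]IMP, 0.3 mM NAD, 0.1 M KCl and 1 mM EDTA, 25 min at 37 °C. Stopped with HClO₄; IMP/XMP quantified by anion-exchange HPLC with radioflow detection. Five concentrations, 0.02–5.0 μg/mL; IC₅₀ determined graphically.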

Mus musculus [5] = test: The compound was tested in vivo for inhibition of plaques per million after 50 mg/kg oral administration in mice.; format: functional
Mus musculus [6] = test: In vivo antibody response to sheep red blood cells(SRBC) by plaque-forming cells in the spleen (PFC/spleen) after 40 mg/kg oral administration in mice.; format: functional
Mus musculus [7] = test: In vivo inhibition of plaque-forming cells in the spleen (PFC/spleen) after 40 mg/kg oral administration in mice.; format: functional
Mus musculus [8] = test: In vivo antibody response to sheep red blood cells(SRBC) by plaque-forming cells in the spleen (PFC/spleen) after 100 mg/kg oral administration in mice.; format: functional
Mus musculus [9] = test: In vivo antibody response to sheep red blood cells by plaque-forming cells in the spleen (PFC/spleen) after 25 mg/kg oral administration in mice.; format: functional
Mus musculus [10] = test: In vivo total no of plaques in spleen was determined after 100 mg/kg oral administration in mice.; format: functional
Mus musculus [11] = test: The compound was tested in vivo for inhibition of plaque-forming cells in the spleen (PFC/spleen) after 50 mg/kg oral administration in mice; format: functional
Mus musculus [12] = test: The compound was tested in vivo for inhibition of plaques per million after 25 mg/kg oral administration in mice.; format: functional
Mus musculus [13] = test: In vivo inhibition of plaque-forming cells in the spleen (PFC/spleen) after 100 mg/kg oral administration in mice.; format: functional
Mus musculus [14] = test: In vivo inhibition of plaque-forming cells in the spleen (PFC/spleen) after 25 mg/kg oral administration in mice.; format: functional
Mus musculus [15] = test: The compound was tested in vivo for inhibition of plaques per million after 40 mg/kg oral administration in mice.; format: functional
Mus musculus [16] = test: In vivo total no of plaques in spleen was determined after 25 mg/kg oral administration in mice.; format: functional
Mus musculus [17] = test: In vivo total no of plaques in spleen was determined after 50 mg/kg oral administration in mice.; format: functional
Mus musculus [18] = test: The compound was tested in vivo for inhibition of plaques per million after 100 mg/kg oral administration in mice.; format: functional
Mus musculus [19] = test: In vivo antibody response to sheep red blood cells(SRBC) by plaque-forming cells in the spleen (PFC/spleen) after 50 mg/kg oral administration in mice.; format: functional
Mus musculus [20] = test: (§1) In vivo antibody response to sheep red blood cells(SRBC) by plaques per million after 25 mg/kg oral administration in mice.; format: functional
Mus musculus [21] = test: In vivo antibody response to sheep red blood cells(SRBC) by plaque-forming cells in the spleen (PFC/spleen) after 25 mg/kg oral administration in mice.; format: functional
Mus musculus [22] = test: as §1; format: functional; remark: listed apart in the source
Mus musculus [23] = test: In vivo inhibition of plaques per million after 25 mg/kg oral administration in mice.; format: functional
Mus musculus [24] = test: In vivo for antibody response to sheep red blood cells(SRBC) by plaque-forming cells in the spleen (PFC/spleen) after 25 mg/kg oral administration in mice.; format: functional

SMILES	IC50 [4]	IC50 [1]	IC50 [2]	IC50 [3]	other results
COc1c(C)c2c(c(O)c1C/C=C/CCC(=O)O)C(=O)OC2	–	4.8 µM	4.8 µM	4.8 µM	–
COc1c(C)c2c(c(O)c1CSCCC(=O)O)C(=O)OC2	10.9 µM	> 10 µM	> 10 µM	> 10 µM	–
COc1c(C)c2c(c(O)c1CC#CCCCC(=O)O)C(=O)OC2	2.5 µM	6 µM	> 10 µM	6 µM	–
COc1c(C)c2c(c(O)c1C/C=C/CCCC(=O)O)C(=O)OC2	–	> 10 µM	> 10 µM	> 10 µM	–
COc1c(C)c2c(c(O)c1CCCCCC(=O)O)C(=O)OC2	0.94 µM	2.5 µM	1.6 µM	4.3 µM	–
COc1c(C)c2c(c(O)c1C/C=C(\C)CCC(=O)O)C(=O)OC2 [MYCOPHENOLIC ACID]	0.02 µM	0.06 µM	0.06 µM	0.02 µM	PPM (Mus musculus [20]): 308 PPM; PFC/spleen (Mus musculus [21]): 45333; PPM (Mus musculus [22]): 264; Inhibition (Mus musculus [23]): 65% and 44%; Inhibition (Mus musculus [14]; 25 mg/kg): 69% and 46%; PFC/spleen (Mus musculus [24]): 36027

Continued, in another order:

IC50 [4]	SMILES	IC50 [1]	IC50 [2]	IC50 [3]	other results
2.6 µM	COc1c(C)c2c(c(O)c1CC1C(F)(F)C1(C)CCC(=O)O)C(=O)OC2 (stereo unspecified)	3.1 µM	10 µM	2.8 µM	–
22.7 µM	COc1c(C)c2c(c(O)c1CSCCCC(=O)O)C(=O)OC2	> 10 µM	> 10 µM	> 10 µM	–
1.2 µM	COc1c(C)c2c(c(O)c1CC=C=C(C)CCC(=O)O)C(=O)OC2	0.35 µM	0.15 µM	0.35 µM	inhibition in vivo at 50 mg/kg (Mus musculus [5]): -20%; PFC/spleen (Mus musculus [6]): 99333; inhibition in vivo at 40 mg/kg (Mus musculus [7]): 15%; PFC/spleen (Mus musculus [8]): 17000; PFC/spleen (Mus musculus [9]): 96583; PPM (Mus musculus [10]): 114; inhibition in vivo at 50 mg/kg (Mus musculus [11]): -33%; inhibition in vivo at 25 mg/kg (Mus musculus [12]): 16%; inhibition in vivo at 100 mg/kg (Mus musculus [13]): 80%; inhibition in vivo at 25 mg/kg (Mus musculus [14]; Mus musculus, Spleen, po): 18%; inhibition in vivo at 40 mg/kg (Mus musculus [15]): 22%; PPM (Mus musculus [16]): 630 and 583; PPM (Mus musculus [17]): 657; inhibition in vivo at 100 mg/kg (Mus musculus [18]): 79%; PFC/spleen (Mus musculus [19]): 112416
1.1 µM	COc1c(C)c2c(c(O)c1CC1CC1(C)CCC(=O)O)C(=O)OC2 (stereo unspecified)	3.8 µM	4.3 µM	1.7 µM	–
2.6 µM	COc1c(C)c2c(c(O)c1CC#CCCC(=O)O)C(=O)OC2	4.8 µM	7.5 µM	2.4 µM	–
1.8 µM	COc1c(C)c2c(c(O)c1CCCCCCC(=O)O)C(=O)OC2	> 10 µM	> 10 µM	> 10 µM	–
3.1 µM	COc1c(C)c2c(c(O)c1CC1C(Br)(Br)C1(C)CCC(=O)O)C(=O)OC2 (stereo unspecified)	4.4 µM	> 10 µM	> 10 µM	–

From ChEMBL document CHEMBL1124704, “Synthesis and immunosuppressive activity of some side-chain variants of mycophenolic acid” (J Med Chem, 1990)
